# DENV2 CPE – inhibitors of DENV2 cytopathic effect, primary screen, cell-based, plate reader, single concentration; DENV2-infected cells, cytopathic effect rescue; CPE inhibition, % at 9.99 µM; 350,000 tested, 1.7% active; in the data active means CPE inhibition above about 20%, passing the limit was not always enough; inconclusive means no clear call, values can overlap the other calls; tested in BHK-21 cells;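 further: 0% = median of neutral control wells and 100% = median of positive control wells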
# S100A4 inh HTS – inhibitors of S100A4-myosin IIA peptide binding, primary screen, biochemical, fluorescence polarization, TAMRA-MyoIIA peptide; Protein S100-A4 (Homo sapiens), P26447; inhibition, % at 10.7 µM; 360,000 tested, 0.14% active;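 active means mean inhibition of at least 70% across replicates, with every replicate also reaching that level; inconclusive means mean inhibition reaches 70% but some replicates fall short; inactive means mean inhibition below 70%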
# Target sequence (P26447 whole entry, looked up): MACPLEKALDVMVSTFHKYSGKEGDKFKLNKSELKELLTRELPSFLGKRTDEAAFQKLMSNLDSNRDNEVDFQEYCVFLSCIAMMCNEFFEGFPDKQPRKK
#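 assay system = human S100A4 monomer with TAMRA-labelled myosin IIA peptide | also added = labelled myosin peptide probe, 5 nM | incubation = 5 min between mix addition and reading | control set = DMSO and TFP controls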
# C2C12 statin – suppressors of statin myotoxicity in C2C12 myotubes, primary screen, cell-based, single point, plate reader; C2C12 myotubes + simvastatin, ATP luminescence, 48 h; scaled: DMSO 0, geranylgeraniol control 100; rescue of ATP level, % at 7.49 µM; 330,000 tested, 0.78% active;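 active means mean ATP rescue above about 67%, or every replicate alone reaching that limit, limit read from the data, passing the limit was not always enough; inconclusive means no clear call, values can overlap the other calls; inactive means mean under the limit and some replicate under it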;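 further: myotubes were challenged with 10 µM simvastatin during compound exposure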
# SIRT5 inh – SIRT5 desuccinylase inhibitors, primary screen, biochemical, fluorescence imaging, single point, set 5; inhibition, % at 15 µM; Purified SirT5, succinyl-peptide AMC, trypsin-coupled fluorescence; 330,000 tested, 1.1% active; AID 652115, 2013; NAD-dependent protein deacylase sirtuin-5, mitochondrial (Homo sapiens), Q9NXA8; in the data active means inhibition above about 15%; inconclusive means no clear call, values can overlap the other calls
# Target sequence (Q9NXA8 whole entry, looked up): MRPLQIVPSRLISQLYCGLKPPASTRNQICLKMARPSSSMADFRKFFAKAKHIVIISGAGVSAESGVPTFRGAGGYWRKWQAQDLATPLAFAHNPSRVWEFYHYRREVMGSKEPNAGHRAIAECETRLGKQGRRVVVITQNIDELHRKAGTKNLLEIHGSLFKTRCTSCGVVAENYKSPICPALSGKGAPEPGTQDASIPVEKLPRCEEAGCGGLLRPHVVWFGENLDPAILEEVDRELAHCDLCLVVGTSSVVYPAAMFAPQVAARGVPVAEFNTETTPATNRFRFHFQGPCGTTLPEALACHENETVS
# PGC1a acetyl inh – inhibitors of PGC1a acetylation signal, primary screen, cell-based, U2OS, AlphaScreen, inhibitor mode; inhibition, % at 15.6 µM; 350,000 tested, 0.17% active; AlphaScreen anti-acetyl-lysine; with virally co-expressed GCN5 acetyltransferase;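 active means every replicate shows inhibition of at least 40%; inconclusive means mean inhibition at least 40% but some replicate below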;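 further: 0% = neutral control wells and 100% = positive control wells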
# Numbers without * were called inactive; ? = inconclusive; · = no result shown. A selection: hits, their analogues and other compounds. The true share with any hit is near 2.9%.
SMILES,DENV2 CPE,S100A4 inh HTS,C2C12 statin,SIRT5 inh,PGC1a acetyl inh
Cc1ccc(-c2ccc(S(=O)(=O)N3CCCC3)cc2)cc1,15.1,4.7,·,-5.9,-7.7
O=C(NCc1ccccc1)c1ccc(C2SCC(=O)N2Cc2ccccc2)cc1 (stereo unspecified),·,·,78.7*,·,-12.2
O=C(c1cccc(Cl)c1)N1CCCC(C(=O)N2CCCCCC2)C1 (stereo unspecified),·,·,-0.7,·,6.5
COC(=O)Cn1cc(C(=O)OC)c2ccccc21,·,·,98.4*,·,-17.9
C[C@H]1CN([C@@H](C)CO)C(=O)Cc2cc(NC(=O)NC3CCCCC3)ccc2O[C@H]1CN(C)Cc1ccc2c(c1)OCO2,-4.1,3.0,-16.3,6.0,1.5
CSC(=S)N/N=C/c1ccccc1,-2.6,5.2,87.2*,-7.3,-20.1
Cc1cc(N2CCN(CC(C)(C)O)C[C@@H]2C)ccc1N1CCN(Cc2ccccc2)[C@H](C)C1,5.7,-9.6,·,0.0,·
Cc1ccc(C(=O)NC(=C(Cl)Cl)S(=O)(=O)c2ccccc2)cc1,-1.1,12.5,·,-1.9,·
C[C@H](CO)N1C[C@H](C)[C@H](CN(C)C)Oc2cc(C#CC3CCCC3)ccc2S1(=O)=O,59.4*,8.9,18.6,7.0,-12.1
O=C(CNc1cccc(F)c1)N1CCc2ccccc2C1,5.4,0.2,117.9*,-6.6,-1.4
CNC[C@@H]1Oc2ccc(NS(=O)(=O)c3cn(C)cn3)cc2C(=O)N([C@@H](C)CO)C[C@H]1C,23.1*,-5.2,-24.6,-8.5,-11.0
COc1ccc(S(=O)(=O)Nc2ccc3c(c2)C(=O)N([C@@H](C)CO)C[C@H](C)[C@@H](CN(C)C(=O)Cc2ccccc2)OCCCC[C@@H](C)O3)cc1,25.6*,-0.3,·,6.1,-8.0
COCC(=O)N1[C@H](C#N)[C@H](c2ccc(C3=CCCC3)cc2)[C@H]1CO,9.0,3.2,3.5,3.0,26.6
CN1CCN(c2oc(-c3ccco3)nc2S(=O)(=O)c2ccccc2)CC1,·,·,19.6,·,2.3
CC(C)NC(=O)Nc1cccc2c1O[C@@H](CN(C)CC1CC1)[C@H](C)CN([C@H](C)CO)C2=O,-4.8,-50.5,5.2,1.9,0.3
CC(C)NC(=O)N1[C@H](CN(C)C(=O)c2ccncc2)[C@@H](c2ccccc2)[C@@H]1CO,11.5,16.8,19.0,6.3,6.9
Cc1ccc(NC(=O)C2CCCCC2)cc1C,70.0*,-0.9,6.4,·,4.6
Cc1ccc2nc(SCC(=O)N(CC(C)C)c3c(N)n(CC(C)C)c(=O)[nH]c3=O)[nH]c2c1,·,·,101.3*,·,14.2
O=C(O)CC(c1ccccc1)N1C(=O)c2ccccc2C1=O (stereo unspecified),40.3*,-0.4,·,-5.8,·
COc1ccc(S(=O)(=O)Nc2ccc3c(c2)CC(=O)N([C@@H](C)CO)C[C@@H](C)[C@H](CN(C)Cc2ccc(Oc4ccccc4)cc2)O3)cc1,8.9,7.0,97.5*,1.5,-12.2
Cc1cccc(S(=O)(=O)N(C)C[C@H]2OCc3ccccc3-c3c(n(C)c4ccccc34)C(=O)N([C@@H](C)CO)C[C@H]2C)c1,0.6,1.0,?,4.7,-15.1
O=C(Nc1ccccc1C(=O)N1CCOCC1)c1cc2ccccc2o1,1.6,-5.6,1.7,29.9*,·
O=C(C[C@@H]1CC[C@H](NC(=O)NC2CCCCC2)[C@@H](CO)O1)NCc1ccc(Cl)cc1,19.6,-5.1,1.4,-3.9,-1.0
C[C@H](CO)N1C[C@H](C)[C@H](CN(C)C(=O)Nc2ccc(F)cc2)OCCCC[C@H](C)Oc2ccc(NS(C)(=O)=O)cc2C1=O,6.1,-5.4,·,-1.0,10.9
COc1ccc(CN(C)C[C@@H]2Oc3c(NC(=O)Nc4ccccc4)cccc3C(=O)N([C@H](C)CO)C[C@H]2C)cc1,29.5*,5.4,-18.4,6.3,2.5
SMILES,DENV2 CPE,S100A4 inh HTS,C2C12 statin,SIRT5 inh,PGC1a acetyl inh
O=C(C[C@@H]1CC[C@@H](NC(=O)c2ccccn2)[C@H](CO)O1)NCc1cccc(F)c1,-2.3,2.3,-7.6,0.0,2.4
COc1ccc(NC(=O)CN(C)C(=O)C2CC(=O)N(c3ccc4c(c3)OCCO4)C2)cc1 (stereo unspecified),15.7,154.1*,·,-1.5,·
C[C@@H]1CN([C@H](C)CO)C(=O)c2cc(NC(=O)CCCN(C)C)ccc2O[C@@H](C)CCCCO[C@H]1CN(C)S(=O)(=O)c1ccccc1,23.0*,14.0,·,-2.8,-1.0
Cc1ccc(S(=O)(=O)Nc2ccc3c(c2)C(=O)N([C@H](C)CO)C[C@H](C)[C@H](CN(C)S(=O)(=O)c2ccc(Cl)cc2)OCCCC[C@H](C)O3)cc1,-15.3,·,·,·,10.0
O=C(C[C@@H]1CC[C@H]2[C@@H](COC[C@@H](O)CN2Cc2ccccc2)O1)NCCCN1CCOCC1,0.6,7.3,-5.5,-4.5,-6.0
COc1ccc(CN(C)C2CCN(C)CC2)cc1OC,-5.7,-13.5,0.5,-0.8,-2.5
CSc1ccc(CCNS(=O)(=O)c2csc(C(N)=O)c2)cc1,13.4,-2.6,90.5*,7.2,1.2
COc1ccc(S(=O)(=O)Nc2ccc3c(c2)C(=O)N([C@H](C)CO)C[C@@H](C)[C@H](CN(C)S(=O)(=O)c2ccc(OC)cc2)OCCCC[C@@H](C)O3)cc1,-2.7,·,·,·,-19.8
C[C@H](CO)N1C[C@H](C)[C@H](CN(C)C)Oc2cc(C#CC3(O)CCCC3)ccc2S1(=O)=O,26.3*,42.8,0.7,-1.3,-9.0
CC(=O)N(C)C[C@H]1Oc2cc(C#Cc3cccnc3)ccc2S(=O)(=O)N([C@H](C)CO)C[C@@H]1C,-4.1,-0.5,-2.3,0.7,24.6
CCOC(=O)C1(CCCc2ccccc2)CCN(C2CCN(C(C)=O)CC2)CC1,0.7,-13.6,0.5,17.6*,-3.8
COc1ccc(NC(=O)Nc2ccc3c(c2)C(=O)N([C@H](C)CO)C[C@H](C)[C@@H](CN(C)Cc2ccc(C(F)(F)F)cc2)OCCCC[C@H](C)O3)cc1,3.5,-28.7,5.8,6.5,-0.3
O=C1CN(S(=O)(=O)Cc2ccccc2)C[C@@H]2[C@@H](c3ccc(C#CCC4CCCC4)cc3)[C@H](CO)N12,14.5,18.4,·,9.7,3.0
COc1ccc(C(=O)Nc2ccccc2C(=O)N2CCCCCC2)cc1,-2.7,-5.2,8.1,-3.1,-3.7
O=S(=O)(c1ccc2c(c1)OCCO2)N1CCN(S(=O)(=O)c2c(F)cc(F)cc2F)CC1,-14.2,-0.2,-19.1,·,5.8
C/C=C/c1ccc([C@H]2[C@@H](CN(C)C(=O)CC)N(C(=O)NC(C)C)[C@H]2CO)cc1,27.2*,-1.1,-1.1,1.8,2.0
O=C(C[C@@H]1C=C[C@H](NC(=O)c2ccccn2)[C@H](CO)O1)NCc1cc(F)cc(F)c1,-6.6,1.9,3.9,-10.2,-1.8
COc1ccccc1NC(=O)COC(=O)c1[nH]c(=O)[nH]c(=O)c1N,0.9,5.5,-5.5,17.2*,-1.5
Cc1ccc(S(=O)(=O)N(C)C[C@@H]2Oc3ccc(NC(=O)Cn4cnnn4)cc3C(=O)N([C@@H](C)CO)C[C@@H]2C)cc1,42.4*,17.8,-47.9,-1.0,-0.4

# From PubChem
